Screening results: PubChem BioAssay, several laboratories
H9c2 protect – cardioprotection against H2O2-induced cell death, primary screen, uHTS, H9c2 cells, ATPLite luminescence. H9c2 cardiomyocytes, H2O2 injury protection, 2 h. protection from H2O2 cell death, % at 20 µM. 0.63% of 360,000 active. AID 588492, 2011;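 active = compounds giving at least 50% protection of heart cells from peroxide-induced death in the single-dose screen, raw or plate-pattern-corrected value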;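 also: 0% = DMSO wells with peroxide and 100% = DMSO wells without peroxide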
JMJD2C inh – inhibitors of GASC-1 histone demethylase, primary screen, biochemical, fluorescence, DELFIA europium | inhibition, % at 2.35 µM | 0.069% of 330,000 active | GST-JMJD2C(1-420) H3K9me3 demethylation | Lysine-specific demethylase 4C (Homo sapiens), Q9H3R0;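 active = more than half of a compound's replicate wells show inhibition beyond 50%, single wells judged on their own value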;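 also: signal counts dimethyl H3K9 product captured on neutravidin plate; 0% = median of DMSO wells and 100% = 0.3 times that DMSO median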
T cruzi inh – inhibitors of intracellular T. cruzi growth, primary screen, luminescence, NIH3T3 host cells | T. cruzi beta-gal in NIH3T3, 90 h | inhibition, % (concentration not given with the values) | 1.4% of 300,000 active | AID 1885, 2009;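 active = mean inhibition across valid replicates above about 55%, limit read from the data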;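 also: signal also drops with host cell toxicity which is not excluded here; 0% = plate median of DMSO wells and 100% = zero luminescence signal; higher percent means less beta-gal luminescence so fewer parasites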
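assay system = mouse NIH/3T3 fibroblasts infected with β-gal-expressing T. cruzi Tulahuen C4 | input = 5,000 NIH/3T3 host cells per well | buffer or medium = DMEM plus 2% FBS | timing = 3 h host attachment, then at least 90 h co-culture | measured by = GalScreen luminescence, 60 min | evaluation = luminescence reflecting intracellular parasite burden, expressed as percent inhibition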
PP5 inh – PP5 phosphatase inhibitors, primary screen, biochemical, fluorescence | 0.18% of 320,000 active | inhibition, % at 6.7 µM | AID 1987, 2009 | purified PP5c, OMFP substrate fluorescence;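 active = inhibition above the campaign's mean inhibition across all tested compounds plus 3 SD, cut at about 9.5% in these data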;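 also: 0% = DMSO only and 100% = 100 µM cantharidin control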
Target sequence (P53041 whole entry, looked up): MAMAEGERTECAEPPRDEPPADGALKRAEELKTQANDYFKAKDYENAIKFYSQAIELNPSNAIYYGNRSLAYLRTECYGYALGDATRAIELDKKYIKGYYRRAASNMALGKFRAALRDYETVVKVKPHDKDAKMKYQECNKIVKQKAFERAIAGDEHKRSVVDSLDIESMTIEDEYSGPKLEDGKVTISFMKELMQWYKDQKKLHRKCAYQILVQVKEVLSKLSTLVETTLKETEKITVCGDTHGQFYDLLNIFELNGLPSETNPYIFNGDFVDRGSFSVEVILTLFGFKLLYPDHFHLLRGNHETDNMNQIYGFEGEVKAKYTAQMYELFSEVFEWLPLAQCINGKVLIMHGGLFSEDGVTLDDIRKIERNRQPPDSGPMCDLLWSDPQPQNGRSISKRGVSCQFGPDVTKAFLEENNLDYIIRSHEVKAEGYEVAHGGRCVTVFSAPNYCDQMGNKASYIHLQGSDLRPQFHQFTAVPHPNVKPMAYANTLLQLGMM
pCIP destab – p/CIP-EGFP fusion destabilizers, primary screen, fluorescence, F442A cells; 16 h; decrease of EGFP signal, % at 10 µM; 0.01% of 290,000 active; Q05BA5;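 active = EGFP signal decrease of at least 30% at 10 µM or well 3 SD below plate mean, unless failing retest; inactive = the rest, including hits failing retest or dose response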
CTSL1 counter – Fasciola hepatica cathepsin L1 inhibitors, primary screen, counter-screen for PFM18AAP inhibitor project, biochemical, QFRET, fluorogenic peptide substrate | 0.49% of 300,000 active | inhibition, % at 5.96 µM | recombinant F. hepatica cathepsin L1, Z-Leu-Arg-MCA fluorescence;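 active = inhibition above the mean of all tested compounds plus 3 SD, set per screening campaign, cut at about 17% in these data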;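 also: 0% = plate median of test compound wells and 100% = 1 µM Z-Phe-Ala-diazomethylketone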
The depositor's hits bear a star; · = no result shown. A selection: hits, their analogues and other compounds. The true share with any hit is near 2.4%.

SMILES	H9c2 protect	JMJD2C inh	T cruzi inh	PP5 inh	pCIP destab	CTSL1 counter
COc1ccc(-c2nc(C#N)c(NCc3ccc(F)cc3)o2)cc1OC	17	35	-10	2	-9	3
O=C(N/N=C/c1ccccc1Br)c1cccc(S(=O)(=O)N2CCOCC2)c1	-2	-4	·	0	·	·
COCCn1c(-c2ccc(Br)cc2)nc2oc3cc(OC)ccc3c(=O)c2c1=O	8	1	-2	6	-9	0
COc1ccc(CNC(=O)c2ccc(Cn3nc(C)c([N+](=O)[O-])c3C)o2)cc1	87*	22	-10	1	-7	1
NC(=O)NNC(=S)Nc1cccc2ccccc12	0	14	-15	-1	3	91*
C=CCNC(=O)Cc1c(OC)ccc2cc(Br)ccc12	10	5	-3	-2	6	0
COC(=O)c1c(NC(=O)CN2CCN(c3ncccn3)CC2)sc(C(N)=O)c1C	16	2	-1	1	-1	-4
CC(=O)Nc1ccc(C(=O)OCc2ccccc2Br)cc1	-3	24	0	6	0	3
O=C(CCc1ccccc1)NC(c1cccs1)c1cc(Cl)c2cccnc2c1O (stereo not drawn)	48	-14	66*	·	-24	·
O=[N+]([O-])c1cc(CN2CCCC2)ccc1Sc1ccc(Cl)cc1	-5	7	62*	-5	-13	-4
COc1ccc(C(=O)C/C(=C\C(=O)c2ccc(C)cc2)c2ccccc2)cc1	-31	-8	64*	2	-14	3
O=C(C1CCCCC1)N(CCN1CCCC1)c1nc2ccccc2s1	2	0	57*	0	2	0
O=C(c1ccc([N+](=O)[O-])o1)N1CCN(c2nc3c(F)cc(F)cc3s2)CC1	0	6	56*	2	·	11
COc1ccc(C2=Nn3c(nnc3-c3ccccc3F)SC2)cc1OCC1CC1	7	-14	·	·	·	·
CCN(CC)CC(=O)Nc1sc(C)cc1C(=O)c1ccccc1	-2	-4	12	0	-4	2
COc1ccccc1OCC(=O)Nc1sc2c(c1C(=O)NCC1CCCO1)CCC2 (stereo not drawn)	64*	-2	31	5	-1	3
CC(C)c1ccc(N2C(=O)C(Cl)=C(N3CCOCC3)C2=O)cc1	2	-3	1	3	2	3
CCCC(=O)NC(c1cccs1)c1cc([N+](=O)[O-])c2cccnc2c1O (stereo not drawn)	50	-4	4	3	0	3
O=C(CCNC(=O)c1ccc([N+](=O)[O-])cc1)Nc1cccc(S(=O)(=O)N2CCCCCC2)c1	4	-1	·	4	·	·
COc1ccc(CCNC(=O)C(=O)NCC2CCCN2S(=O)(=O)c2cc(C)ccc2C)cc1 (stereo not drawn)	76*	6	2	0	·	3
Nc1ncn(C(=S)Nc2ccccc2)n1	-4	·	·	·	·	·
CCOc1ccccc1CN1CCN(CC2=Cc3cc(OC)ccc3OC2)CC1CCO (stereo not drawn)	-6	8	55*	1	8	-3
COc1ccc(N2CCN(C(=O)C(Cc3ccccc3)n3cccc3)CC2)cc1 (stereo not drawn)	-4	1	-9	2	-3	1
CC1CCC2(CC1)NC(=O)N(CC(=O)NCc1ccc(F)cc1)C2=O (stereo not drawn)	1	-1	·	4	·	·
CC1CCN(CC(O)COCCOc2ccc(Br)cc2)CC1 (stereo not drawn)	-1	6	39	4	3	0
SMILES	H9c2 protect	JMJD2C inh	T cruzi inh	PP5 inh	pCIP destab	CTSL1 counter
CN1CCN(Cc2cccc(Oc3ccc(Cl)cc3)c2)CC1	13	22	75*	1	0	0
O=C(NCCCCc1ccccc1)c1cc([N+](=O)[O-])cc([N+](=O)[O-])c1	-6	-5	63*	1	5	5
COc1cccc(OC)c1C(=O)N1CCN(C(=O)c2ccc(-c3ccccc3)cc2)CC1	-7	-17	6	4	2	5
O=C1CSC(c2cccc([N+](=O)[O-])c2)N1c1c(F)cccc1F (stereo not drawn)	-1	-6	1	2	2	20*
O=C(CN1CC[n+]2c(-c3cccs3)csc21)c1ccc(Br)cc1	-1	-11	60*	2	-7	0
COc1ccc(C(N)c2nccc3cc(OC)c(OC)cc23)cc1OC (stereo not drawn)	6	9	29	3	13	26*
Cc1ccc(NC(=O)c2ccc(Nc3c([N+](=O)[O-])cc([N+](=O)[O-])cc3[N+](=O)[O-])cc2)cc1	-28	9	59*	4	-8	6
Cc1ccc(CN2CCNC(=O)C2CC(=O)NC2CCCCCC2)cc1 (stereo not drawn)	4	12	11	-1	-1	7
CCc1ccc(N=CC2=C(O)CC(c3ccco3)CC2=O)cc1 (stereo not drawn)	-9	13	-22	-8	6	17*
O=c1cc2oc3cc(O)c(O)cc3c(-c3ccccc3[N+](=O)[O-])c-2cc1O	24	57*	-27	9	-13	5
CCNC(=S)NC(=NCc1cccnc1)Nc1nc(C)cc(C)n1	5	76*	11	3	-2	-1
Cc1cc(N/N=C/c2ccc(O)c(C)c2O)nc(-c2ccccc2O)n1	36	4	59*	6	-1	3
CC(NC(=O)C(=O)N1CCOCC1)C(c1cccs1)N1CCN(c2ccc(F)cc2)CC1 (stereo not drawn)	-4	0	-26	1	-4	26*
Clc1cccc(Nc2nc(-c3cccnc3)cs2)c1	-15	5	59*	3	-9	2
C[C@H](CO)N1C[C@H](C)[C@H](CN(C)C(=O)c2ccc3ccn(C)c3c2)OCc2cnnn2CCCC1=O	13	·	·	·	·	·
N=c1oc2cc(O)ccc2cc1C(=O)Nc1ccc(Cl)cc1	-19	-9	6	4	-9	3
O=C1C2C3C=CC(CC3)C2C(=O)N1/N=C/c1ccc(O)c(O)c1 (stereo not drawn)	6	-11	-6	3	4	5
CCN(CC)C(=O)c1cccc2nc3ccccc3nc12	-4	10	-5	2	-1	-4
O=C(NCc1ccco1)/C(=C/c1ccco1)NC(=O)c1ccc(Br)o1	-3	-14	5	-1	3	17*
COc1cc(OC)cc(C(=O)NCC(=O)OCC(=O)c2cc(OC)ccc2OC)c1	5	-4	-23	1	-10	-18
COc1cccc(-c2nn(-c3ccccc3)cc2C(=O)Nc2nccs2)c1	63*	-2	1	4	-4	3
COc1ccc(NC(=S)NC(NC(=O)c2cccc3ccccc23)C(Cl)(Cl)Cl)c([N+](=O)[O-])c1 (stereo not drawn)	-14	2	68*	3	0	0
